Only some compounds are listed: those with a hit (about 0.7% of all), similar ones and a draw of the others.
Rce1 inhib = inhibitors of yeast Ras-converting enzyme. Q03530. yeast membranes, quenched prenylated peptide cleavage fluorescence. calls only. actives 0.27% (n = 290,000);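 active means fall in fluorescence gain of 50% or more versus controls, with final raw signal at or below 3038400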;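 further: plate controls were neutral control wells for no effect and wells lacking membranes for full effect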
Target sequence (Q03530 whole entry, looked up): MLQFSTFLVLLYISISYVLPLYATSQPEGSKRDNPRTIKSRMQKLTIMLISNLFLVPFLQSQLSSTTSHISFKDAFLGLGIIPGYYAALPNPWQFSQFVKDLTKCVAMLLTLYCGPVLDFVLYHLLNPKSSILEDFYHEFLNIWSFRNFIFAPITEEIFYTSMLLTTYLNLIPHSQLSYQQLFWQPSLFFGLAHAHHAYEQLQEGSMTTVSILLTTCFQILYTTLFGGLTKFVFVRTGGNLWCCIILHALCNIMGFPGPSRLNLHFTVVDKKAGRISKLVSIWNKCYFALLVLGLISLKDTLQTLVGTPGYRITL
STK33 inh = inhibitors of human STK33 kinase; actives 0.073% (n = 320,000); purified STK33, MBP phosphorylation, ADP-Glo luminescence; inhibition, % at 10 µM; Q9BYT3;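 active means inhibition at or above 25%, using the most active replicate where run in duplicate; inactive means inhibition below 25%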
HSV replic up = increases HSV replication in cells; maximum fold increase; actives 0.005% (n = 220,000); HSV replication augmentation in cells, fold increase; AID 1956; in the data active means maximum fold increase above about 1.5; tested in PC3 cells
Hep lipid drop = hepatic lipid droplet formation modulation. AML12 mouse hepatocytes, oleate lipid droplets, BODIPY imaging. AID 1656. inhibition, % at 6.5 µM. actives 0.4% (n = 240,000);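 active means lipid droplet intensity inhibited by at least 50%, with more than 500 cells counted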
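Assay system: AML12 hepatocytes (mouse); Probe or stimulus: oleic acid at 100 µM to induce lipid droplet formation; Dosing: compound at 6.5 µM only; Schedule: compound with oleate, overnight; Detection: fluorescence imaging, 20x objective, two fields per well; Measure: % inhibition of lipid droplet signal.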
GSK3 alpha inh = blocks human GSK-3 alpha kinase. P49840. ADP-Glo luminescence, 60 min. inhibition, % at 10 µM. actives 0.1% (n = 320,000). AID 2650;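 active means more than half of replicates show inhibition above 20%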;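 further: GST-tagged GSK-3 alpha with peptide substrate and 25 µM ATP; 0% = DMSO neutral wells and 100% = GW8510 positive control wells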
GSK3beta inhib = human GSK3beta kinase inhibition. actives 0.038% (n = 300,000). activity score (negative = inhibition), % at 10 µM. P49841. GST-GSK3beta kinase, ADP-Glo luminescence, 60 min; stronger effect = lower value;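 active means more than half of replicate wells score below -50%, meaning over 50% inhibition versus plate controls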;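 further: 0% = median DMSO wells and -100% = median GW8510 positive control wells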
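test system = GST-tagged human GSK3beta kinase, cell-free | reagent = 25 µM ATP with peptide substrate | dosing = one dose of 10 µM per compound | schedule = 60 min reaction, RT | detection = luminescent ADP-Glo measurement of ADP formed | control set = DMSO neutral wells and GW8510 at 20 µM as positive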
Numbers without * were called inactive; i = inactive; . = not tested or not shown; + = active, no number.

SMILES | Rce1 inhib | STK33 inh | HSV replic up | Hep lipid drop | GSK3 alpha inh | GSK3beta inhib
COc1c(-c2ccc(O)c(O)c2)oc2cc(O)cc(O)c2c1=O | i | 18 | i | -7 | 90* | 1
O=C(COC(=O)Cc1c(Cl)cccc1Cl)Nc1ccc(OC(F)(F)F)cc1 | i | -1 | i | 10 | -4 | -1
Cc1cccc(NC(=O)CCC(=O)Nc2nnc(C(F)(F)F)s2)c1 | i | -1 | i | -26 | -4 | 2
CCS(=O)(=O)N1CCN(C2CCC(c3ccccc3)CC2)CC1 (stereo unspecified) | + | 0 | i | . | 1 | 0
C/C(Cl)=C\Cn1c(N2CCCC2)nc2c1c(=O)n(C)c(=O)n2C | i | -1 | . | -14 | 3 | 0
CC(=O)NC(c1ccc(C(C)C)cc1)c1c(O)ccc2ccccc12 (stereo unspecified) | i | 0 | . | . | 1 | 3
O=C(O)CSCC(=O)Nc1ccc(-c2nc3ccccc3s2)cc1 | + | 2 | i | 1 | 5 | -2
O=C1CCCN1CC(O)CS(=O)(=O)c1ccccc1 (stereo unspecified) | + | 1 | i | . | -3 | 3
O=S(=O)(NC(=NCc1ccccc1)c1ccc(F)cc1)c1ccc(Cl)cc1 | i | 0 | i | -11 | -2 | 3
CCCCOc1ccc(C(=O)Nn2c(-c3cccs3)nc3ccccc3c2=O)cc1 | + | -3 | i | -15 | 2 | 0
CCC(C)NC(=O)c1ccccc1NC(=O)c1ccc(CSc2ccc(C)cc2)cc1 (stereo unspecified) | i | 0 | i | 0 | -4 | -2
COc1ccc(-c2nc(-c3ccccn3)no2)cc1 | i | 29* | i | -3 | 33 | -20
O=c1c(-c2ccccc2)c(-c2ccccc2)oc2cc(O)cc(O)c12 | i | -2 | . | . | 7 | -4
CC(=O)c1c(C)[nH]c(C(=O)N(C)C(c2ccccc2)c2ccccc2)c1C | i | 0 | i | 13 | -4 | -1
CC(=O)c1cccc(NC(=O)N2C3CCCC2CC(NC(=O)C2CC2)C3)c1 (stereo unspecified) | i | -1 | . | -3 | -1 | -3
COC(=O)/C=c1\[nH]c2nnc(C)n2c1=O | + | -1 | i | -9 | -1 | 0
COc1ccc(C2/C=C\CN(C(=O)C3CC3)[C@H](Cc3ccccc3)C(=O)N2Cc2ccc(F)cc2)cc1 (stereo partly specified) | i | 0 | i | 13 | 2 | -3
O=C(N/N=C/c1ccc(-c2ccccc2Cl)o1)c1ccccc1 | i | . | i | 23 | . | -1
N#Cc1c2ccc(O)cc2n2ccccc12 | i | 32* | i | 10 | 26 | -11
O=c1c(O)c(-c2cc(O)c(O)c(O)c2)oc2cc(O)cc(O)c12 | . | 37* | . | . | 62* | .
C=CCNc1nc(N)c(C(=O)c2ccc3c(c2)OCO3)s1 | . | 2 | i | . | 79* | .
Cc1ccc(S(=O)(=O)Oc2ccc(C3C4=C(CCCC4=O)N(CCC(=O)O)C4=C3C(=O)CCC4)cc2Cl)cc1 | + | 0 | i | 2 | -5 | 2
CCN1CCN(C(=O)C(C)Sc2nc3nc(C)cc(C)n3n2)CC1 (stereo unspecified) | . | 8 | . | . | 2 | .
Cc1cc(-c2ccc(N=Nc3c(S(=O)(=O)O)cc4cc(S(=O)(=O)O)cc(N)c4c3O)c(C)c2)ccc1N=Nc1c(S(=O)(=O)O)cc2cc(S(=O)(=O)O)cc(N)c2c1O | . | 66* | . | . | 32 | .
O=C(O)c1cc(S(=O)(=O)N2CC3CC3C2C(=O)O)c(Cl)cc1Cl (stereo unspecified) | i | 0 | . | 0 | 0 | 3
SMILES | Rce1 inhib | STK33 inh | HSV replic up | Hep lipid drop | GSK3 alpha inh | GSK3beta inhib
Cc1ccnc(NC(=O)CCc2c[nH]c3ccccc23)c1 | i | 0 | . | 20 | 3 | -1
CCOC(=O)C1(CCOC)CCN(C(=O)c2sccc2C)CC1 | + | -1 | i | -5 | 3 | 2
C=CCNc1nc(N)c(C(=O)Nc2cc(C)on2)s1 | i | 1 | . | 21 | 7 | -2
COc1ccc(-c2nn(-c3ccccc3)cc2/C=N/O)cc1 | i | 0 | . | . | 46 | -54*
COc1ccc(C2(c3ccc(OC)cc3)NC(=O)N(CC(=O)Nc3ccc(C(N)=O)cc3)C2=O)cc1 | i | -4 | . | -10 | -1 | 4
CCCCC[n+]1cccc2c3ccccc3ccc21 | + | -1 | i | -6 | -10 | -4
